Source: paper PMC8162940 (Nature chemical biology, 2021)

How the values were obtained:
IL-2 = IL-2 secretion from stimulated Jurkat cells; type: cell-based, human; conditions: Jurkat cells pre-treated with 1 μM for 18h, then stimulated 24h
Method in brief: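 Jurkat cells were pre-incubated 18 h with 1 μM test compound, then activated with ImmunoCult CD3/CD28 activator for 24 h, and supernatant IL-2 was measured by AlphaLISA. Mean ± SD of 3 (unstimulated) or 4 (stimulated) biological samples, representative of 2 experiments. Two-way ANOVA with Bonferroni correction.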

Ikaros = Ikaros (Mus musculus, UniProt Q03267+Q8C7D2, I391V); test: Ikaros levels in murine splenocytes, flow cytometry; type: cell-based; conditions: Crbn^I391V/I391V but not wildtype cells, 1 μM, 16h
Sequence of Ikaros (Q03267 whole entry): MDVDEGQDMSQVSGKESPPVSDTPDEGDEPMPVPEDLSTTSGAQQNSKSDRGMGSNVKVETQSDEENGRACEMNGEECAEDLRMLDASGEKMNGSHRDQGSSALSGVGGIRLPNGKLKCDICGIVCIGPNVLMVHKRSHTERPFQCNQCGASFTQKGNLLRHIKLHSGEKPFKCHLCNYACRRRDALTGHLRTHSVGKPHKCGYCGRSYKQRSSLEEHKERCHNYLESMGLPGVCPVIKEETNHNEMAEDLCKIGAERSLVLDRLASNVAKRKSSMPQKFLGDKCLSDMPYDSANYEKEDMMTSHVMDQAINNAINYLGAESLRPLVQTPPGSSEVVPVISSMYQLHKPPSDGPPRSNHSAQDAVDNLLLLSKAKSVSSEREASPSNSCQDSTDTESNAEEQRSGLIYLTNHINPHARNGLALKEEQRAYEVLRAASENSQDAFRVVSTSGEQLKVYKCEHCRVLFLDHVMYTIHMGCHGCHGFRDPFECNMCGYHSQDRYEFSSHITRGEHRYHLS
Sequence of Ikaros (Q8C7D2 whole entry I391V): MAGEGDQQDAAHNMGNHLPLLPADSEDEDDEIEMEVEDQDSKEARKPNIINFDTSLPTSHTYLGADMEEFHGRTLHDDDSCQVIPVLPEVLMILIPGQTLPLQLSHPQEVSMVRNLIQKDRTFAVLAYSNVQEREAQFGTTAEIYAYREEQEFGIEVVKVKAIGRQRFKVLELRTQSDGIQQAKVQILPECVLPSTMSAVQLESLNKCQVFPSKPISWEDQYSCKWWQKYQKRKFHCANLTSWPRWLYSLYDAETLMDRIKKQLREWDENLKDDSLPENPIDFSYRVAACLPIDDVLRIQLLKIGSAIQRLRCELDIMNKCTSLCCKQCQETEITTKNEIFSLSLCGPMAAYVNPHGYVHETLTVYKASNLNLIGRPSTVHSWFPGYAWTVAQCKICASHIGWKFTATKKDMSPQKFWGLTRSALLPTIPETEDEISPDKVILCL
Sequence of Ikaros (Q3U1J4 whole entry partner): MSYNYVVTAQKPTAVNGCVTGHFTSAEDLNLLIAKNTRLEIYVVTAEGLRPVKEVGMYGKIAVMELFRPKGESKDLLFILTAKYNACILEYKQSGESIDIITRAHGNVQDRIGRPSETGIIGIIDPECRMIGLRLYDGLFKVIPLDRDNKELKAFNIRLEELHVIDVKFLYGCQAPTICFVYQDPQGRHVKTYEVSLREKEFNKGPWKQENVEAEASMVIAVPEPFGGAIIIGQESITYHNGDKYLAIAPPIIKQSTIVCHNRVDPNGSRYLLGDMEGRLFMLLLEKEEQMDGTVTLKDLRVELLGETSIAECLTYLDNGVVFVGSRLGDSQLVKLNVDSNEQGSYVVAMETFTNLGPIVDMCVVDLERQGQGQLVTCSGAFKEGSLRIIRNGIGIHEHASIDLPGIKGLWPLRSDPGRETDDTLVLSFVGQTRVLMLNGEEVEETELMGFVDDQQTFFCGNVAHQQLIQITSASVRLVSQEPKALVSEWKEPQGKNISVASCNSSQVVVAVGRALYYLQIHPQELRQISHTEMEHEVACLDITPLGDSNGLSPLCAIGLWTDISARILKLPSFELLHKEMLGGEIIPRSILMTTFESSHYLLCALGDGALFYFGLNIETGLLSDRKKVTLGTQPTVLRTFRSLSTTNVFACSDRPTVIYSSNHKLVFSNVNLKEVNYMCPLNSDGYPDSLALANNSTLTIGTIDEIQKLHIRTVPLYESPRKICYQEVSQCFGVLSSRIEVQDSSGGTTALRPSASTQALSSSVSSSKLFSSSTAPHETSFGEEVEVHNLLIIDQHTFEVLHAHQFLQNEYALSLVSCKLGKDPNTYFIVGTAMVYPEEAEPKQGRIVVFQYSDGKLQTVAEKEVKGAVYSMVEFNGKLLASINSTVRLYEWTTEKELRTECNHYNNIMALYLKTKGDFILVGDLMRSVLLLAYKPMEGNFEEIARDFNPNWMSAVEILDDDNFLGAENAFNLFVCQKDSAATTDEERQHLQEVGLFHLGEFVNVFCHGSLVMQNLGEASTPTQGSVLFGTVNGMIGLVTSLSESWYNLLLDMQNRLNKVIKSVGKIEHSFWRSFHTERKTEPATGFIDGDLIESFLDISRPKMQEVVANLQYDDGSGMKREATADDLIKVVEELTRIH

Which results are given for `Nc1cccc2c1CN(C1CCC(=O)NC1=O)C2=O` (centres unmarked) [lenalidomide]?
IL-2 secretion (IL-2): enhanced IL-2 secretion; Ikaros degradation in splenocytes (Ikaros): induced selective degradation of Ikaros
